CAL PDZ FP-1: blocks peptide binding to human CAL PDZ domain; AID 504414; 330,000 compounds, 0.02% hits; purified CAL PDZ, TMR-peptide fluorescence polarization, 1 h; inhibition, % at 20 µM; Q9HD26;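 active = highest replicate inhibition of at least 40%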;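 also: plate controls were DMSO neutral control wells for no effect and unlabeled competitor peptide control wells for full effect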
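System: tagged CAL PDZ domain. Schedule: 1 h room-temperature incubation prior to read. Signal: fluorescence polarization (mP). Measure: percent inhibition from loss of millipolarization.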
RAD54 inh: blocks human RAD54 Holliday junction branch migration. inhibition, % at 10.4 µM. AID 602329. 360,000 compounds, 0.14% hits. Q92698. FAM/BHQ fluorescence;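 active = mean normalized replicate activity at least 40 and at least half of replicates scoring 40 or more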;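 also: 0% = median of neutral control wells and 100% = median of positive control wells; inhibitors cause a drop in the FAM fluorescence signal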
ERp5 block: inhibitors of human ERp5; 350,000 compounds, 0.05% hits; Q15084; ERp5 insulin aggregation, absorbance 650 nm, 90 min; inhibition, % at 9.99 µM;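 active = mean replicate inhibition above about 25%, with every replicate also reaching it, limit read from the data, passing the limit was not always enough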
Target sequence (Q15084 whole entry, looked up): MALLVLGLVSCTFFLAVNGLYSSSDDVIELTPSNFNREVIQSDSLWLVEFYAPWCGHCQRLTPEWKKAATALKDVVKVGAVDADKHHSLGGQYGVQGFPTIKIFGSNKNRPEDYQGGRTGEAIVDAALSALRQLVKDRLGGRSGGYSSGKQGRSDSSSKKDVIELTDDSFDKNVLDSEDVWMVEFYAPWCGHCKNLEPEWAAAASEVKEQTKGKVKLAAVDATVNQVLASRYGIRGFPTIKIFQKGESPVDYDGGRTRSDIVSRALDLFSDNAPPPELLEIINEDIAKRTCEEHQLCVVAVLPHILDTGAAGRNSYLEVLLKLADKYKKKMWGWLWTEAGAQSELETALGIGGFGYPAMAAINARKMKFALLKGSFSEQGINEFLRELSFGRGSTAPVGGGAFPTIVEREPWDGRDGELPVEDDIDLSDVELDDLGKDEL
RAD52 anneal inh: blocks human RAD52 DNA annealing. P43351. recombinant RAD52 DNA annealing, FRET fluorescence. inhibition, % at 18.7 µM. 360,000 compounds, 0.46% hits. AID 651710;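 active = every replicate showing at least 50% inhibition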
CAL PDZ FP-2: blocks peptide binding to the human CAL PDZ domain. Q9HD26. purified CAL PDZ, TMR-peptide fluorescence polarization, 1 h. inhibition, % at 24.9 µM. 300,000 compounds, 0.92% hits. AID 602252;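 active = mean inhibition of at least 30% with at least half of replicates also reaching 30%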;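 also: 0% = DMSO neutral control and 100% = excess unlabeled competitor peptide PRC23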
PDI turbidity: inhibitors of human protein disulfide isomerase; P07237; PDI insulin aggregation turbidity, A650, 90 min; inhibition, % at 10 µM; 350,000 compounds, 0.052% hits; AID 588391;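 active = mean inhibition across replicates of 30% or more, whatever share of single replicates reach that level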
Numbers without * were called inactive; nt = no result given; + = active, no number; ! = not active in a repeat. The list is not random: actives were taken first. Their share in the collection is about 1%.

SMILES | CAL PDZ FP-1 | RAD54 inh | ERp5 block | RAD52 anneal inh | CAL PDZ FP-2 | PDI turbidity
C/C=C/c1ccc([C@@H]2[C@H](CO)N(C(C)=O)C23CN(S(C)(=O)=O)C3)cc1 | nt | nt | 5.0 | -12.8 | nt | nt
Cc1ccc(S(=O)(=O)N(C)C[C@H]2Oc3c(NC(=O)c4cc(C)nn4C)cccc3C(=O)N([C@H](C)CO)C[C@H]2C)cc1 | nt | -3.3 | 10.5 | 14.1 | nt | nt
CO[C@@H]1CN(C)C(=O)c2cc(NS(C)(=O)=O)ccc2OC[C@H](C)N(C)C[C@H]1C | nt | -0.5 | -6.8 | -4.0 | nt | nt
COc1ccc(CN2C(=O)c3cccnc3C2=O)cc1S(=O)(=O)N(C)c1cccc(C)c1 | 0.1 | -18.1 | 4.4 | -16.0 | 47.4* | -2.5
CCOCCc1nnc(NC(=O)CCC2CCCCC2)s1 | -6.0 | -8.3 | -0.6 | -8.0 | 73.9* | 1.9
Cc1ccc(NC2CCCN(C(=O)CCN3CCCCO3)C2)cc1C (centres undefined) | 0.9 | 13.8 | 6.5 | -4.2 | 61.8* | -6.3
COc1cccc(-c2ccc(C3[C@H]4CNC[C@@H]3N4Cc3cc(F)ccc3F)cc2)c1 (some centres undefined) | nt | nt | 8.0 | 54.2*! | nt | nt
CCOC(=O)c1c(/N=C/C2C(=O)CC(C)(C)CC2=O)sc2c1CCCC2 | -0.6 | nt | 3.0 | -13.3 | 79.2* | -13.7
Cc1ccc(NC(=O)CSc2nc3nc(C)cc(C)c3c(=O)[nH]2)cc1 | nt | -6.9 | 2.4 | -7.6 | 37.3* | 6.6
COc1cccc(C(=O)NC2CC3CCC(C2)N3Cc2ccccc2)c1 (centres undefined) | -1.2 | -2.4 | 1.2 | -4.4 | 38.8* | 19.6
c1ccc(Nc2ccccc2Nc2ccccn2)nc1 | -1.9 | nt | 3.2 | -3.2 | nt | -0.9
CNC[C@H]1Oc2c(NS(=O)(=O)c3cccs3)cccc2C(=O)N([C@@H](C)CO)C[C@@H]1C | nt | -2.4 | -5.6 | 7.2 | nt | nt
CCOC(=O)C1(CCOc2ccccc2)CCN(Cc2ccc(O)c(OC)c2)CC1 | -1.6 | 3.0 | 1.7 | -24.4 | nt | 0.5
C[C@H]1CCCCO[C@H](CN(C)C(=O)Nc2ccc3c(c2)OCO3)[C@@H](C)CN([C@@H](C)CO)C(=O)c2cc(NC(=O)CCCN(C)C)ccc2O1 | nt | 10.7 | 0.9 | -9.6 | nt | nt
C[C@@H]1CN([C@H](C)CO)C(=O)c2cc(NC(=O)CCC(F)(F)F)ccc2O[C@@H]1CN(C)C | nt | 0.6 | -6.2 | 0.4 | nt | nt
CCOC(=O)C1(CCOc2ccccc2)CCN(Cc2nccn2CC)CC1 | -0.5 | nt | 0.1 | -5.2 | 32.5* | -2.3
COc1ccc(NC(=O)N2CCCCN3[C@H](CO)[C@@H](c4ccc(-c5ccccc5F)cc4)[C@H]3C2)cc1 | nt | 5.2 | -3.2 | 51.5* | nt | nt
Clc1ccc(-c2nsc(N3CCOCC3)n2)c(Cl)c1 | -0.8 | 1.1 | 1.6 | 9.7 | 62.3* | 9.6
Cc1ccc(NS(=O)(=O)c2c(C(=O)N3CCOCC3)c(C)n(C)c2C)cc1C | -2.3 | -1.1 | 2.1 | -9.8 | -3.8 | -4.5
O=C(C[C@@H]1C[C@H]2c3cc(NC(=O)CC4CC4)ccc3O[C@H]2[C@H](CO)O1)NCCc1ccccc1 | nt | -11.4 | -0.2 | 0.6 | nt | nt
CCn1nnc(NC(=O)c2ccc(-c3ccc(Cl)cc3)o2)n1 | -6.0 | -9.4 | nt | nt | 0.1 | 3.3
O=C(NC(C(=O)O)c1ccccc1)c1ccccc1 (centres undefined) | -1.0 | -0.4 | 7.0 | -12.4 | 0.0 | -2.8
CC(C)NC(=O)N(C)C[C@H]1Oc2ccc(NC(=O)Cc3ccccc3)cc2CC(=O)N([C@H](C)CO)C[C@H]1C | nt | -2.4 | 0.9 | -3.5 | nt | nt
COc1ccccc1C(=O)NNC(=O)c1ccc(NC(=O)C(C)C)cc1 | -1.8 | nt | -1.3 | -17.4 | 65.5* | 0.8
CCNC(=O)C[C@H]1CC[C@@H]2[C@@H](COc3ccc(NC(=O)c4cscn4)cc3C(=O)N2C)O1 | nt | -8.8 | 0.2 | 13.4 | nt | nt
SMILES | CAL PDZ FP-1 | RAD54 inh | ERp5 block | RAD52 anneal inh | CAL PDZ FP-2 | PDI turbidity
Cc1[nH]c2ccccc2c1C(c1ccccn1)N1CCCC1 (centres undefined) | -1.2 | nt | -0.7 | -19.1 | -0.2 | 2.3
CCN1C(c2ccccc2)=C(c2ccccc2)S/C1=C/C=C1\SC(=S)N(C)C1=O | -1.9 | -2.8 | nt | nt | 36.1* | 3.0
COc1cc2c(cc1OC)CN(c1nc(-c3cccnc3)nc3ccccc13)CC2 | -5.3 | -6.2 | -3.9 | -44.1 | 70.7* | 3.4
CCOC(=O)C1(CCOc2ccccc2)CCN(Cc2ccc(O)c(Cl)c2)CC1 | -0.5 | -5.6 | -0.1 | -21.0 | -0.6 | 110.8*
O=C(Nc1ccc(F)cc1)N1C[C@@H]2N[C@H](C1)C2c1ccc(-c2ccccc2F)cc1 (some centres undefined) | nt | nt | -10.8 | 55.3*! | nt | nt
CCCNC(=O)C[C@H]1C[C@@H]2c3cc(NS(=O)(=O)c4ccccc4)ccc3O[C@@H]2[C@@H](CO)O1 | nt | 3.5 | nt | nt | nt | nt
CCCN(C)C[C@@H]1Oc2ncc(C#Cc3cccc(OC)c3)cc2C(=O)N([C@H](C)CO)C[C@@H]1C | nt | nt | 4.1 | 52.7* | nt | nt
CN1CCN(C(=O)/C(=C/c2cn(S(=O)(=O)N(C)C)c3ccccc23)NC(=O)c2ccccc2F)CC1 | -2.0 | 1.2 | 3.8 | -10.5 | 53.7* | -0.8
CC(=O)N1[C@@H]2Cn3c(cccc3=O)[C@H]1[C@@H](C(=O)NCC1CCCCC1)[C@@H]2CO | nt | 8.4 | -0.6 | 58.8* | nt | nt
C(=N\NCc1ccccc1)/c1ccc2ncccc2c1 | nt | 5.0 | 1.5 | -17.9 | nt | -2.7
CCN1/C(=C/c2ccc3ccccc3[n+]2CC)C=Cc2ccccc21 | -1.8 | 70.7* | nt | nt | -2.3 | -8.2
Fc1cccc(COc2ccccc2C(=S)N2CCCC2)c1 | nt | -7.9 | 3.8 | -12.9 | 43.1* | 6.8
C=CCn1c(C)nnc1SCC(=O)N1c2ccccc2NC(=O)C1(C)C | nt | -5.0 | 0.2 | 0.5 | nt | -8.2
C=C(C)CCOC(=O)C(CC(=O)O)NCc1ccco1 (centres undefined) | 3.5 | 1.5 | -0.9 | -4.7 | 49.5* | -2.5
CCOc1cc(C)c(Cl)cc1S(=O)(=O)N(CC)CC | -0.5 | -11.7 | nt | nt | 73.8* | -1.9
COc1cccc(C(=O)COC(=O)c2ccc(NC(C)=O)cc2)c1 | -0.6 | nt | nt | nt | 52.7* | 5.8
O=C(O)c1c2c(nc3ccccc13)/C(=C/c1ccccc1[N+](=O)[O-])CCC2 | -2.9 | 4.7 | 3.3 | -4.7 | -3.3 | -0.1
CCCOc1ccc(C(=O)OCCN(CC)CC)cc1N | 1.0 | 4.0 | -1.2 | 95.0* | -5.2 | 5.8
COCCCn1c(=O)c2sccc2n2c(CCCC(=O)NCc3cccc(OC)c3)nnc12 | -1.5 | -12.9 | -0.2 | -5.8 | 46.8* | 8.0
O=C(COC(=O)c1cc(S(=O)(=O)N2CCOCC2)ccc1Cl)Nc1ccc2c(c1)OCO2 | -2.1 | -0.8 | nt | nt | 78.9* | -0.9

Compound activity deposited in PubChem by Broad Institute.
